ChEMBL document CHEMBL4689842, “EUbOPEN Chemogenomics Library wave 1” (2021)

Assays:
HEK-293T = test: Multiplex assay against HEK293T; format: toxicity, cell-based; settings: human;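 as to Population Tubulin-Different-Phenotype (%): share of the cells with healthy nuclei that show this phenotype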
Method in brief: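 Imaging took place on a CQ1 microscope at 37°C and 5% CO2 once compound had been added to live cells stained at seeding with Hoechst33342, BioTracker Green Microtubule Cytoskeleton Dye, MitoTracker Red and Annexin V Alexa Fluor 680. CellPathfinder machine-learning gating classed cells as Hoechst high-intensity objects or normal cells, classed normal cells as having healthy, pyknosed or fragmented nuclei, and classed pyknosed cells as mitotic or apoptotic. Tubulin, mitochondrial-mass and membrane-permeability phenotypes are per cents of the healthy-nucleus cells.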

Fibroblast = test: Incucyte cell viability with human fibroblast; format: toxicity, cell-based; settings: 10 µM, compound concentration 10 uM; also: filed as whole numbers so only -1 and 0 and 1 occur
[1] = 24 h, 10 µM, compound concentration 10 uM, replicate 1
[2] = 24 h, 10 µM, compound concentration 10 uM, replicate 2
[3] = 48 h, 1 µM, compound concentration 1 uM, replicate 1
[4] = 48 h, 1 µM, compound concentration 1 uM, replicate 2
[5] = 48 h, 10 µM, compound concentration 10 uM, replicate 1
[6] = 48 h, 10 µM, compound concentration 10 uM, replicate 2

Structure (SMILES): CC(C)[C@H](CO)Nc1nc(Nc2cccc(Cl)c2)c2ncn(C(C)C)c2n1 [PURVALANOLA]
- Population Fragmented Nuclei (%) (HEK-293T; [1]): 6%
- Population Healthy Nuclei (%) (HEK-293T; [1]): 31%
- Population Hoechst High Intensity Objects (%) (HEK-293T; [1]): 12%
- Population Membrane Permeable-Phenotype (%) (HEK-293T; [1]): 2%
- Population Mitochondria Different-Phenotype (%) (HEK-293T; [1]): 98%
- Population Mitotic Cells (%) (HEK-293T; [1]): 24%
- Population Normal (%) (HEK-293T; [1]): 87%
- Population Pyknosed Nuclei (%) (HEK-293T; [1]): 61%
- Population Tubulin-Different-Phenotype (%) (HEK-293T; [1]): 96%
- Total Cell Count (HEK-293T; [1]): 375
- Population Apoptotic (%) (HEK-293T; [2]): 69%
- Population Fragmented Nuclei (%) (HEK-293T; [2]): 4%
- Population Healthy Nuclei (%) (HEK-293T; [2]): 19%
- Population Hoechst High Intensity Objects (%) (HEK-293T; [2]): 9%
- Population Membrane Permeable-Phenotype (%) (HEK-293T; [2]): 5%
- Population Mitochondria Different-Phenotype (%) (HEK-293T; [2]): 94%
- Population Mitotic Cells (%) (HEK-293T; [2]): 30%
- Population Normal (%) (HEK-293T; [2]): 90%
- Population Pyknosed Nuclei (%) (HEK-293T; [2]): 75%
- Population Tubulin-Different-Phenotype (%) (HEK-293T; [2]): 97%
- Total Cell Count (HEK-293T; [2]): 200
- Population Apoptotic (%) (HEK-293T; [3]): 49%
- Population Fragmented Nuclei (%) (HEK-293T; [3]): 18%
- Population Healthy Nuclei (%) (HEK-293T; [3]): 42%
- Population Hoechst High Intensity Objects (%) (HEK-293T; [3]): 13%
- Population Membrane Permeable-Phenotype (%) (HEK-293T; [3]): 3%
- Population Mitochondria Different-Phenotype (%) (HEK-293T; [3]): 46%
- Population Mitotic Cells (%) (HEK-293T; [3]): 50%
- Population Normal (%) (HEK-293T; [3]): 86%
- Population Pyknosed Nuclei (%) (HEK-293T; [3]): 40%
- Population Tubulin-Different-Phenotype (%) (HEK-293T; [3]): 38%
- Total Cell Count (HEK-293T; [3]): 347
- Population Apoptotic (%) (HEK-293T; [4]): 13%
- Population Fragmented Nuclei (%) (HEK-293T; [4]): 7%
- Population Healthy Nuclei (%) (HEK-293T; [4]): 77%
- Population Hoechst High Intensity Objects (%) (HEK-293T; [4]): 4%
- Population Mitochondria Different-Phenotype (%) (HEK-293T; [4]): 12%
- Population Mitotic Cells (%) (HEK-293T; [4]): 86%
- Population Normal (%) (HEK-293T; [4]): 95%
- Population Pyknosed Nuclei (%) (HEK-293T; [4]): 15%
- Population Tubulin-Different-Phenotype (%) (HEK-293T; [4]): 26%
- Total Cell Count (HEK-293T; [4]): 414
- Population Apoptotic (%) (HEK-293T; [5]): 85%
- Population Fragmented Nuclei (%) (HEK-293T; [5]): 8%
- Population Healthy Nuclei (%) (HEK-293T; [5]): 50%
- Population Hoechst High Intensity Objects (%) (HEK-293T; [5]): 12%
- Population Mitochondria Different-Phenotype (%) (HEK-293T; [5]): 99%
- Population Mitotic Cells (%) (HEK-293T; [5]): 14%
- Population Normal (%) (HEK-293T; [5]): 87%
- Population Pyknosed Nuclei (%) (HEK-293T; [5]): 41%
- Population Tubulin-Different-Phenotype (%) (HEK-293T; [5]): 99%
- Total Cell Count (HEK-293T; [5]): 366
- Population Apoptotic (%) (HEK-293T; [6]): 89%
- Population Fragmented Nuclei (%) (HEK-293T; [6]): 6%
- Population Healthy Nuclei (%) (HEK-293T; [6]): 38%
- Population Hoechst High Intensity Objects (%) (HEK-293T; [6]): 5%
- Population Membrane Permeable-Phenotype (%) (HEK-293T; [6]): 2%
- Population Mitochondria Different-Phenotype (%) (HEK-293T; [6]): 94%
- Population Mitotic Cells (%) (HEK-293T; [6]): 10%
- Population Normal (%) (HEK-293T; [6]): 94%
- Population Pyknosed Nuclei (%) (HEK-293T; [6]): 55%
- Population Tubulin-Different-Phenotype (%) (HEK-293T; [6]): 94%
- Total Cell Count (HEK-293T; [6]): 190
- Growth Rate (Fibroblast; 0 h, replicate number 1, timepoint 0 hours): 0
- Growth Rate (Fibroblast; 6 h, replicate number 1, timepoint 6 hours): 0
- Growth Rate (Fibroblast; 12 h, replicate number 1, timepoint 12 hours): 0
- Growth Rate (Fibroblast; 18 h, replicate number 1, timepoint 18 hours): 0
- Growth Rate (Fibroblast; 24 h, replicate number 1, timepoint 24 hours): 0
